Measurements: ChEMBL document CHEMBL1144905, “More lipophilic dialkyldiamine-based diazeniumdiolates: synthesis, characterization, and application in preparing thromboresistant nitric oxide release polymeric coatings” (J Med Chem, 2003)

Assays:
[1] = Apparent half life period in PBS buffer; assay type: ADME
Outline: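 Half-life by chemiluminescence at 37 °C. Diazeniumdiolate in 10 mM NaOH (or, if water-insoluble, in THF or NaOH/MeOH), 25–100 µL, injected into 3 mL deoxygenated 100 mM phosphate buffer pH 7.4 with 137 mM NaCl and 2.7 mM KCl. NO released, removed by nitrogen purge, read every 0.25 s to baseline. Half-life = time to release half of total possible NO.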

[2] = Partition coefficient (logP); assay type: physicochemical; settings: octanol/water
Outline: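 Octanol/water partition coefficient calculated with ChemDraw, not measured.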

Work on `CCNCCCCCCN(CC)/[N+]([O-])=N/O` yielded a half-life [1] of 5.78 min and a logP [2] of 2.03.

Work on `CCCCNCCCCCCN(CCCC)/[N+]([O-])=N/O` yielded a half-life [1] of 4.95 min and a logP [2] of 4.15.

Compound `CNCCCCCCN(C)/[N+]([O-])=N/O` has a half-life [1] of 1.12 min and a logP [2] of 0.97.

In the case of `CCCCCCNCCCCCCN(CCCCCC)/[N+]([O-])=N/O`, the logP [2] is reported as 6.26.

`CCCNCCCCCCN(CCC)/[N+]([O-])=N/O` gave a half-life [1] of 5.32 min and a logP [2] of 3.09.

With `CCCCCNCCCCCCN(CCCCC)/[N+]([O-])=N/O` the half-life [1] was 4.65 min and the logP [2] was 5.21.
